Experimental data reported in ChEMBL document CHEMBL4304834, “3-Amino-chromanes and Tetrahydroquinolines as Selective 5-HT2B, 5-HT7, or σ1 Receptor Ligands” (ACS Med Chem Lett, 2019).
One block for each compound: values may come before it. The source made the active and inactive calls. The rule behind the calls is not given here.

How the values were obtained:
[1] = biological target: Sodium-dependent dopamine transporter (Homo sapiens, UniProt Q01959); experiment: Displacement of [3H]-Win35428 from human recombinant DAT receptor expressed in stable HEK cells at 10 uM after 90 mins by microbeta scintillation counting method relative to control; format: cell-based
Homo sapiens [2] = organism: Homo sapiens; experiment: Selectivity index, ratio of Ki for human recombinant dopamine D1 receptor to Ki for human recombinant sigma1 receptor
Summary of the method: (§1)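 Both Ki values in each ratio come from NIMH Psychoactive Drug Screening Program radioligand binding. […] Other targets were given full binding curves, measured in triplicate, and Ki was taken from a sigmoidal curve fit. Some values were repeated in duplicate or triplicate independent experiments.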

Homo sapiens [3] = organism: Homo sapiens; experiment: Selectivity index, ratio of Ki for human recombinant dopamine D4 receptor to Ki for human recombinant sigma1 receptor; summary of the method: as §1
661W [4] = experiment: Cytoprotective activity in mouse 661W cells assessed as inhibition of t-BHP induced oxidative stress by measuring increase in cell viability at 30 uM after 24 hrs by MTT assay (Rvb < 50%); format: functional
Homo sapiens [5] = organism: Homo sapiens; experiment: Selectivity index, ratio of Ki for human recombinant adrenergic alpha1A receptor to Ki for human recombinant sigma1 receptor; summary of the method: as §1
[6] = Selectivity index, ratio of Ki for rat brain BZP receptor to Ki for human recombinant sigma1 receptor; summary of the method: as §1
Homo sapiens [7] = organism: Homo sapiens; experiment: Selectivity index, ratio of Ki for human recombinant 5-HT7A receptor to Ki for human recombinant sigma1 receptor
Homo sapiens [8] = organism: Homo sapiens; experiment: Selectivity index, ratio of Ki for human recombinant 5-HT1A to Ki for human recombinant sigma1 receptor
Mu-type opioid receptor = Mu-type opioid receptor (Homo sapiens, UniProt P35372); experiment: Displacement of [3H]-DAMGO from human recombinant MOR receptor expressed in stable HEK cells at 10 uM after 90 mins by microbeta scintillation counting method relative to control; format: cell-based
Summary of the method: (§2)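 Radioligand binding run by the NIMH Psychoactive Drug Screening Program. […] Otherwise Ki comes from sigmoidal curve fits of triplicate measurements in a single experiment, or is averaged over repeated experiments each run in triplicate.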

Homo sapiens [9] = organism: Homo sapiens; experiment: Selectivity index, ratio of Ki for human recombinant 5-HT1D receptor to Ki for human recombinant sigma1 receptor
Homo sapiens [10] = organism: Homo sapiens; experiment: Selectivity index, ratio of Ki for human recombinant adrenergic Alpha1D receptor to human recombinant sigma1 receptor; summary of the method: as §1
Homo sapiens [11] = organism: Homo sapiens; experiment: Selectivity index, ratio of Ki for human recombinant 5-HT2C receptor to Ki for human recombinant sigma1 receptor
661W [12] = experiment: Cytoprotective activity in mouse 661W cells assessed as inhibition of t-BHP induced oxidative stress by measuring increase in cell viability after 24 hrs by MTT assay; format: functional, cell-based
661W [13] = experiment: Cytoprotective activity in mouse 661W cells assessed as inhibition of t-BHP induced oxidative stress by measuring cell viability at 200 uM after 24 hrs by MTT assay (reference value: >50%); format: functional, cell-based
Homo sapiens [14] = organism: Homo sapiens; experiment: Selectivity index, ratio of Ki for human recombinant Muscarinic acetylcholine M2 receptor to Ki for human recombinant sigma1 receptor; summary of the method: as §1
Homo sapiens [15] = organism: Homo sapiens; experiment: Selectivity index, ratio of Ki for human recombinant DOR receptor to Ki for human recombinant sigma1 receptor; summary of the method: as §1
Homo sapiens [16] = organism: Homo sapiens; experiment: Selectivity index, ratio of Ki for human recombinant 5-HT1B receptor to Ki for human recombinant sigma1 receptor
Homo sapiens [17] = organism: Homo sapiens; experiment: Selectivity index, ratio of Ki for human recombinant Muscarinic acetylcholine M4 receptor to Ki for human recombinant sigma1 receptor; summary of the method: as §1
[18] = biological target: T1, Kappa-type opioid receptor (Homo sapiens, UniProt P41145); experiment: Displacement of [3H]-U69593 from human recombinant KOR receptor expressed in stable HEK cells after 90 mins by microbeta scintillation counting method; format: cell-based
Summary of the method: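 Radioligand binding was run by the NIMH Psychoactive Drug Screening Program. Compounds were first screened at 10 μM. Those giving ≥50% binding were taken to full competition curves. Ki is reported as pKi from a sigmoidal curve fit of triplicate measurements in a single experiment; the error is the curve-fit error.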

Homo sapiens [19] = organism: Homo sapiens; experiment: Selectivity index, ratio of Ki for human recombinant adrenergic Alpha2C receptor to Ki for human recombinant sigma1 receptor; summary of the method: as §1
Histamine H1 receptor = Histamine H1 receptor (Homo sapiens, UniProt P35367); experiment: Displacement of [3H]-Pyrilamine from human recombinant histamine H1 receptor expressed in stable HEK cells at 10 uM after 90 mins by microbeta scintillation counting method relative to control; format: cell-based
[20] = biological target: Alpha-2B adrenergic receptor (Homo sapiens) (UniProt P18089); experiment: Displacement of [3H]-Rauwolscine from human recombinant adrenergic Alpha2B receptor expressed in HEKT cells at 10 uM after 90 mins by microbeta scintillation counting method relative to control; format: cell-based
Homo sapiens [21] = organism: Homo sapiens; experiment: Selectivity index, ratio of Ki for human recombinant histamine H2 receptor to Ki for human recombinant sigma1 receptor; summary of the method: as §1
661W [22] = experiment: Cytoprotective activity in mouse 661W cells assessed as reduction in tBHP-induced ROS level at 30 uM after 2 hrs by […] fluorescent microscopic analysis; format: functional, cell-based
Summary of the method: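 661W cells seeded on coverslips for 18 h, then exposed 2 h to 55 μM tBHP with or without test agent or (+)-pentazocine. ROS are detected with CellROX green dye by epifluorescence, with DAPI marking nuclei. Fluorescence intensity is quantified as mean ± SD from three independent experiments, each run in duplicate.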

[23] = biological target: T1, Kappa-type opioid receptor; experiment: Displacement of [3H]-U69593 from human recombinant KOR receptor expressed in stable HEK cells at 10 uM after 90 mins by microbeta scintillation counting method relative to control; format: cell-based
Homo sapiens [24] = organism: Homo sapiens; experiment: Selectivity index, ratio of Ki for human recombinant 5-HT1E receptor to Ki for human recombinant sigma1 receptor
Homo sapiens [25] = organism: Homo sapiens; experiment: Selectivity index, ratio of Ki for human recombinant histamine H4 receptor to Ki for human recombinant sigma1 receptor; summary of the method: as §1
Homo sapiens [26] = organism: Homo sapiens; experiment: Selectivity index, ratio of Ki for human recombinant 5-HT6 receptor to Ki for human recombinant sigma1 receptor
Homo sapiens [27] = organism: Homo sapiens; experiment: Selectivity index, ratio of Ki for human recombinant adrenergic Alpha2B receptor to Ki for human recombinant sigma1 receptor; summary of the method: as §1
Homo sapiens [28] = organism: Homo sapiens; experiment: Selectivity index, ratio of Ki for human recombinant adrenergic Beta1 receptor expressed in Flp-In CHO to Ki for human recombinant sigma1 receptor; summary of the method: as §1
Homo sapiens [29] = organism: Homo sapiens; experiment: Selectivity index, ratio of Ki for human recombinant histamine H1 receptor to Ki for human recombinant sigma1 receptor; summary of the method: as §1
[30] = biological target: 5-hydroxytryptamine receptor 7 (Homo sapiens, UniProt P34969); experiment: Displacement of [3H]-LSD from human recombinant 5-HT7 receptor expressed in stable HEK cells at 10 uM after 90 mins by microbeta scintillation counting method relative to control; format: cell-based; summary of the method: as §2
[31] = biological target: Beta-1 adrenergic receptor (Homo sapiens, UniProt P08588); experiment: Displacement of [125I]-pindolol from human recombinant adrenergic Beta1 receptor expressed in Flp-In CHO cells at 10 uM after 90 mins by microbeta scintillation counting method relative to control; format: cell-based; summary of the method: as §2
[32] = biological target: 5-hydroxytryptamine receptor 2A (Homo sapiens, UniProt P28223); experiment: Displacement of [3H]-Ketanserin from human recombinant 5-HT2A receptor transiently expressed in HEKT cells at 10 uM after 90 mins by microbeta scintillation counting method relative to control; format: cell-based; summary of the method: as §2
[33] = biological target: Beta-2 adrenergic receptor (Homo sapiens, UniProt P07550); experiment: Displacement of [3H]-CGP12177 from human recombinant adrenergic Beta2 receptor expressed in Flp-In HEK cells at 10 uM after 90 mins by microbeta scintillation counting method relative to control; format: cell-based; summary of the method: as §2
Beta-2 adrenergic receptor, sequence (P07550 whole entry, looked up): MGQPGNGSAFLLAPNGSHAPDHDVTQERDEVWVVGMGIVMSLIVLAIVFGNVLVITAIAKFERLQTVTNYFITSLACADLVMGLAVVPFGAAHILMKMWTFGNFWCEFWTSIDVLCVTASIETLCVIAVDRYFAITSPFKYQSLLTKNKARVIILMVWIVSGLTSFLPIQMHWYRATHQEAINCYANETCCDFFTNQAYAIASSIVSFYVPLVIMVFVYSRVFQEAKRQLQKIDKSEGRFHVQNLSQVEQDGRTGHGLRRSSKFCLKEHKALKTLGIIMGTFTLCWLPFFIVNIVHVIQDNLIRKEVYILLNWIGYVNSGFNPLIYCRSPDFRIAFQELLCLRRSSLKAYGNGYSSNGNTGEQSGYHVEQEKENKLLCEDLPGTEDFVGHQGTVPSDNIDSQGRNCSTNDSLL

T1 sequence (P41145 whole entry): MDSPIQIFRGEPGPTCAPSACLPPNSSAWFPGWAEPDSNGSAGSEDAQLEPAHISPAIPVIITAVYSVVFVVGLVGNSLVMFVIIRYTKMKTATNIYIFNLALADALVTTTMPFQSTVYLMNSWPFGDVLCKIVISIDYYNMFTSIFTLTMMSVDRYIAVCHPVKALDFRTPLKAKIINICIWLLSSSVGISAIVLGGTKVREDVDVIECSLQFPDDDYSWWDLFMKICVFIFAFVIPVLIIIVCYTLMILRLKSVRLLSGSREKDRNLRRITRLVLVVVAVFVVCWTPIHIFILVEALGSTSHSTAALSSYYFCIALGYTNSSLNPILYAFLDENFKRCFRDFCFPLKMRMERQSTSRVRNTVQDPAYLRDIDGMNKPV
Alpha-2B adrenergic receptor (Homo sapiens), sequence (P18089 whole entry): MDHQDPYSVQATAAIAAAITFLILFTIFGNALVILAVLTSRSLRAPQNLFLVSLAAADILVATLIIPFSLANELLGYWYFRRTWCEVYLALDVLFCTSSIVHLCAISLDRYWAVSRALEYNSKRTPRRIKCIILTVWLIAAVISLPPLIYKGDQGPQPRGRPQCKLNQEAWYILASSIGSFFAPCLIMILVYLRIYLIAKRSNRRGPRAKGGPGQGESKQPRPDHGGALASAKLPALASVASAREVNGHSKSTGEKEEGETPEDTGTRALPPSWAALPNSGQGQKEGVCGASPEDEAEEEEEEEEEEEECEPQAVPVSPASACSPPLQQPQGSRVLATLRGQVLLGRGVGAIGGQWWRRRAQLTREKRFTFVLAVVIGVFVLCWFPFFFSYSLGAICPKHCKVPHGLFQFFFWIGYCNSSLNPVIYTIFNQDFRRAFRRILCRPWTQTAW
Beta-1 adrenergic receptor, sequence (P08588 whole entry, looked up): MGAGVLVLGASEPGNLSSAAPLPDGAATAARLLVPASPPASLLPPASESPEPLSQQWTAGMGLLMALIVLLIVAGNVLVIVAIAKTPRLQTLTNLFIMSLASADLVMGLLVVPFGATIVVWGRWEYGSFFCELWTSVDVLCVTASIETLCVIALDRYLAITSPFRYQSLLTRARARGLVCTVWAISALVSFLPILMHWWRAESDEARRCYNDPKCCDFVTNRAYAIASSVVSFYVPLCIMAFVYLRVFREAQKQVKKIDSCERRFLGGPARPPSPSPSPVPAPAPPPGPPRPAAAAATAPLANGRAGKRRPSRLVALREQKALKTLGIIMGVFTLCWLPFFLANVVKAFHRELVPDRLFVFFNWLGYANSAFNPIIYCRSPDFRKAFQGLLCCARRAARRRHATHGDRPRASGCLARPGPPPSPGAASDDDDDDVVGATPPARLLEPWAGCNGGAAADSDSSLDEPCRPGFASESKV
5-hydroxytryptamine receptor 7, sequence (P34969 whole entry): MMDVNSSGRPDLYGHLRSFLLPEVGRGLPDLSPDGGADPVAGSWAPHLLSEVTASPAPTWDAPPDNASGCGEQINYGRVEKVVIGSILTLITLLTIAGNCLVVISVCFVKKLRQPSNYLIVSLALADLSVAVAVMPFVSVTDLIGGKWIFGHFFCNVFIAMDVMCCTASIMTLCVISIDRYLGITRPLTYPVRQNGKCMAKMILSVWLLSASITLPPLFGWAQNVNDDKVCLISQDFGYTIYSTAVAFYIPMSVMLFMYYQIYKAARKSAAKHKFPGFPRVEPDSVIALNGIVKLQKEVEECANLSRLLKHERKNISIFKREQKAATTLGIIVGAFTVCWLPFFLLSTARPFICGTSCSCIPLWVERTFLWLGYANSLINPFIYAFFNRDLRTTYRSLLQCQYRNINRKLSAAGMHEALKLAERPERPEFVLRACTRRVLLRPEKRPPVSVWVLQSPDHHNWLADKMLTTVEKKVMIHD
Histamine H1 receptor, sequence (P35367 whole entry): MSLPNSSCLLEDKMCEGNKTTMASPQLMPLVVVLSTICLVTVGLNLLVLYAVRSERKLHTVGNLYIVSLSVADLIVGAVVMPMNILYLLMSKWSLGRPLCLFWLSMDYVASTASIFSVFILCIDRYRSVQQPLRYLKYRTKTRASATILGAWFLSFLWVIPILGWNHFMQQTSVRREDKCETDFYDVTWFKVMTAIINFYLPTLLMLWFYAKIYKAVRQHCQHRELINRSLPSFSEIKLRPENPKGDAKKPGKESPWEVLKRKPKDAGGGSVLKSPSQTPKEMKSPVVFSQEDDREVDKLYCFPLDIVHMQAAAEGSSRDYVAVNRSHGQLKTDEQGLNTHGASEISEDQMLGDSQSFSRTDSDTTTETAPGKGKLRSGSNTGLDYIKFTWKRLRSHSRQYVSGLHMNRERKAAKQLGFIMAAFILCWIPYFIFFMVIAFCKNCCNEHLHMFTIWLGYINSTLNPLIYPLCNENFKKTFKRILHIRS
5-hydroxytryptamine receptor 2A, sequence (P28223 whole entry): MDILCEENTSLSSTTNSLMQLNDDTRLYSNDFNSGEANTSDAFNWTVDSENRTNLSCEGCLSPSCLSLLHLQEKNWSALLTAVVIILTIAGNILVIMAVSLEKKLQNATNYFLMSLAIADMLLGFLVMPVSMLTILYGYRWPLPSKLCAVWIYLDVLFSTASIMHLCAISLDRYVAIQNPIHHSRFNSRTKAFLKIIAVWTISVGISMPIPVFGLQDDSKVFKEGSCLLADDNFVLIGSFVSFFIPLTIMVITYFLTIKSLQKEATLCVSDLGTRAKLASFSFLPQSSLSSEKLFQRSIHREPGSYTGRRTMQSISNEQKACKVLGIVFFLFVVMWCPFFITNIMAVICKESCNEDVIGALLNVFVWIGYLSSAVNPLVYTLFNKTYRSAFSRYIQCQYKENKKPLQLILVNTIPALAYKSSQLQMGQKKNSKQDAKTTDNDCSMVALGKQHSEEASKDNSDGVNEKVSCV
Mu-type opioid receptor, sequence (P35372 whole entry): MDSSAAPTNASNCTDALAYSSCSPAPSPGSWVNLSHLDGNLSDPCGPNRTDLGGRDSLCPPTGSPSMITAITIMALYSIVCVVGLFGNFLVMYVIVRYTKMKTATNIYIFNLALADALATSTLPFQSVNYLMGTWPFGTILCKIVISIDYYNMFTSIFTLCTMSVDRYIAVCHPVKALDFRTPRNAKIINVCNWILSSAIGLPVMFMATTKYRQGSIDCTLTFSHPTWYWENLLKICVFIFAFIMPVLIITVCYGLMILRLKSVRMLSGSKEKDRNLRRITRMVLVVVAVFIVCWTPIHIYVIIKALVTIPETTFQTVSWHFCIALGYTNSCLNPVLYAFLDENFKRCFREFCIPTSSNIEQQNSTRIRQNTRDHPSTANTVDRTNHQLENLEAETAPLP
Sodium-dependent dopamine transporter, sequence (Q01959 whole entry): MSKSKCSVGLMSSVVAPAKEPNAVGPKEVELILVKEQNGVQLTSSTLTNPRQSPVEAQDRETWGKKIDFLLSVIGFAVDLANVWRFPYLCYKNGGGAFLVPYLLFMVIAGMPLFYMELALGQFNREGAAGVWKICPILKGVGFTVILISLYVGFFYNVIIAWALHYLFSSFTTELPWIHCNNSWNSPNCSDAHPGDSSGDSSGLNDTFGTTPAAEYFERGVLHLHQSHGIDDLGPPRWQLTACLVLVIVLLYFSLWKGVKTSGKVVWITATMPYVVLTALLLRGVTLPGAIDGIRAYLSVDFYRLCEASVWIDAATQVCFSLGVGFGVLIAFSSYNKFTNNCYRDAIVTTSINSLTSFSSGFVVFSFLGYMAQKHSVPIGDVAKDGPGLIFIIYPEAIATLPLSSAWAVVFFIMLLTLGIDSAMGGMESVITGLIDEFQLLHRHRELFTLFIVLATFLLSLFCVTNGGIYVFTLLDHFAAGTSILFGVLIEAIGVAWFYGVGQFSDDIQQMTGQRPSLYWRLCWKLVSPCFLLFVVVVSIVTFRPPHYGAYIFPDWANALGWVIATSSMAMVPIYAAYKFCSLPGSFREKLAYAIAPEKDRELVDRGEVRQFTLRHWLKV

SMILES: COc1cc(OC)c2c(c1)OC[C@@]1(C)NCC[C@@H]21 (racemic)
- inhibition [1]: < 50%
- Ratio Ki (Homo sapiens [2]): > 20
- Ratio Ki (Homo sapiens [3]): > 20
- Activity (661W [4]): >80%
- Ratio Ki (Homo sapiens [5]): > 20
- Ratio Ki [6]: > 20
- Ratio Ki (Homo sapiens [7]): > 20
- Ratio Ki (Homo sapiens [8]): > 20
- inhibition (Mu-type opioid receptor): < 50%
- Ratio Ki (Homo sapiens [9]): > 20
- Ratio Ki (Homo sapiens [10]): > 20
- Ratio Ki (Homo sapiens [11]): > 20
- Activity (661W [12]): Dose-dependent effect
- Activity (661W [13]): inactive
- Ratio Ki (Homo sapiens [14]): > 20
- Ratio Ki (Homo sapiens [15]): > 20
- Ratio Ki (Homo sapiens [16]): > 20
- Ratio Ki (Homo sapiens [17]): > 20
- Ki [18]: > 10 µM
- Ratio Ki (Homo sapiens [19]): > 20
- inhibition (Histamine H1 receptor): < 50%
- inhibition [20]: < 50%
- Ratio Ki (Homo sapiens [21]): > 20
- inhibition (661W [22]): Active
- inhibition [23]: < 50%
- Ratio Ki (Homo sapiens [24]): > 20
- Ratio Ki (Homo sapiens [25]): > 20
- Ratio Ki (Homo sapiens [26]): > 20
- Ratio Ki (Homo sapiens [27]): > 20
- Ratio Ki (Homo sapiens [28]): > 20
- Ratio Ki (Homo sapiens [29]): > 20

- Ki [18]: > 10 µM
SMILES: C[C@@]12CN(c3ccccc3)c3ccccc3[C@@H]1CCN2 (racemic)

SMILES: CC[C@H]1c2cc(OC)ccc2CC[C@@]1(C)N (racemic)
- inhibition [30]: < 50%
- Ki [18]: 0.316 µM
- inhibition [31]: < 50%
- inhibition [32]: < 50%

SMILES: CC[C@H]1c2cc(C)ccc2OC[C@@]1(C)N (racemic)
- inhibition [1]: < 50%
- inhibition (Mu-type opioid receptor): < 50%
- inhibition [30]: < 50%
- Ki [18]: > 10 µM
- inhibition (Histamine H1 receptor): < 50%
- inhibition [20]: < 50%
- inhibition [23]: < 50%
- inhibition [33]: < 50%
- inhibition [31]: < 50%
- inhibition [32]: < 50%

- Ki [18]: > 10 µM
SMILES: CC[C@H]1c2ccccc2N(c2ccccc2)C[C@@]1(C)N (racemic)
